Experimental data reported in ChEMBL document CHEMBL1124684, “Studies on prodrugs. 10. Possible mechanism of N-dealkylation of N-masked norfloxacins having several active methylene groups” (J Med Chem, 1989).

Key:
[1] = (§1) Compound was evaluated for Area under curve in mice; format: ADME, organism-based; parameters: concentration or dose not given beside the values; details: mouse, in vivo
Mus musculus [2] = organism: Mus musculus; test: as §1; format: ADME, organism-based; parameters: concentration or dose not given beside the values; details: in vivo
Mus musculus [3] = test: Serum concentration of the liberated Norfloxacin after oral administration 100 mg/kg in mice after the 1.0 h; format: functional, organism-based; parameters: dose 100 mg/kg
How it was run: (§2)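 Mice dosed orally at 100 mg/kg, suspended in 0.5% sodium carboxymethylcellulose. Animals killed by bleeding at 0.5, 1.0, 2.0 and 4.0 h; blood centrifuged, serum adjusted. NFLX in serum quantified by HPLC with UV detection at 280 nm. Stability of the masked compounds at pH 7.4 and 37 °C was checked beforehand by HPLC.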

Mus musculus [4] = test: Serum concentration of the liberated Norfloxacin after oral administration 100 mg/kg in mice after the 2.0 h; format: functional, organism-based; parameters: dose 100 mg/kg; how it was run: as §2
Mus musculus [5] = test: Serum concentration of the liberated Norfloxacin after oral administration 100 mg/kg in mice after the 4.0 h; format: functional, organism-based; parameters: dose 100 mg/kg; how it was run: as §2
Mus musculus [6] = test: (§3) Serum concentration of the liberated Norfloxacin after oral administration (100 mg/kg) in mice after 0.5 hr; format: functional, organism-based; how it was run: as §2
Mus musculus [7] = test: Serum concentration of the liberated Norfloxacin after oral administration (100 mg/kg) in mice after 1.0 hr; format: functional, organism-based; how it was run: as §2
Mus musculus [8] = test: Serum concentration of the liberated Norfloxacin after oral administration (100 mg/kg) in mice after 2.0 hr; format: functional, organism-based; how it was run: as §2
Mus musculus [9] = test: Serum concentration of the liberated Norfloxacin after oral administration (100 mg/kg) in mice after 4.0h; format: functional, organism-based; how it was run: as §2
Mus musculus [10] = test: Serum concentration of the liberated Norfloxacin after oral administration 100 mg/kg in mice after the 0.5 h; format: functional, organism-based; parameters: dose 100 mg/kg; how it was run: as §2
Mus musculus [11] = test: Serum concentration of the liberated Norfloxacin after oral administration (100 mg/kg) in mice after 0.5 hr; ND is not detected; format: functional, organism-based; how it was run: as §2
Mus musculus [12] = test: Serum concentration of the liberated Norfloxacin after oral administration (100 mg/kg) in mice after 2.0h; ND is not detected; format: functional, organism-based; how it was run: as §2
Mus musculus [13] = test: Serum concentration of the liberated Norfloxacin after oral administration (100 mg/kg) in mice after 4.0h; ND is not detected; format: functional, organism-based; how it was run: as §2
Mus musculus [14] = test: Serum concentration of the liberated Norfloxacin after oral administration (100 mg/kg) in mice after 1.0h; ND is not detected; format: functional, organism-based; how it was run: as §2
Mus musculus [15] = test: as §3; format: functional, organism-based; how it was run: as §2; remark: listed apart in the source

CCn1cc(C(=O)O)c(=O)c2cc(F)c(N3CCN(CC#N)CC3)cc21
AUC [1]: 3060 ng·h/mL | AUC (Mus musculus [2]): 3.06 µg·h/mL | Serum concentration (Mus musculus [3]): 0.75 µg/mL | Serum concentration (Mus musculus [4]): 1.15 µg/mL | Serum concentration (Mus musculus [5]): 0.63 µg/mL | Serum concentration (Mus musculus [6]): 0.29 µg/mL | Serum concentration (Mus musculus [7]): 0.75 µg/mL | Serum concentration (Mus musculus [8]): 1.15 µg/mL | Serum concentration (Mus musculus [9]): 0.63 µg/mL | Serum concentration (Mus musculus [10]): 0.29 µg/mL

CCn1cc(C(=O)O)c(=O)c2cc(F)c(N3CCN(C(C)C(C)=O)CC3)cc21 (stereo not drawn)
AUC [1]: 5710 ng·h/mL | AUC (Mus musculus [2]): 5.71 µg·h/mL | Serum concentration (Mus musculus [3]): 1.68 µg/mL | Serum concentration (Mus musculus [4]): 1.67 µg/mL | Serum concentration (Mus musculus [5]): 0.63 µg/mL | Serum concentration (Mus musculus [6]): 2.63 µg/mL | Serum concentration (Mus musculus [7]): 1.68 µg/mL | Serum concentration (Mus musculus [8]): 1.67 µg/mL | Serum concentration (Mus musculus [9]): 0.63 µg/mL | Serum concentration (Mus musculus [10]): 2.63 µg/mL

CCn1cc(C(=O)O)c(=O)c2cc(F)c(N3CCN(CC(C)O)CC3)cc21 (stereo not drawn)
Serum concentration (Mus musculus [11]): Not detected | Serum concentration (Mus musculus [12]): Not detected | Serum concentration (Mus musculus [13]): Not detected | Serum concentration (Mus musculus [14]): Not detected

CCn1cc(C(=O)O)c(=O)c2cc(F)c(N3CCN(CC(C)=O)CC3)cc21
AUC [1]: 22000 ng·h/mL | AUC (Mus musculus [2]): 22.01 µg·h/mL | Serum concentration (Mus musculus [15]): 6.33 µg/mL | Serum concentration (Mus musculus [3]): 5.74 µg/mL | Serum concentration (Mus musculus [4]): 3.96 µg/mL | Serum concentration (Mus musculus [5]): 2.62 µg/mL | Serum concentration (Mus musculus [6]): 6.33 µg/mL | Serum concentration (Mus musculus [7]): 5.74 µg/mL | Serum concentration (Mus musculus [8]): 3.96 µg/mL | Serum concentration (Mus musculus [9]): 2.62 µg/mL

CCn1cc(C(=O)O)c(=O)c2cc(F)c(N3CCNCC3)cc21 [NORFLOXACIN]
AUC [1]: 6490 ng·h/mL | AUC (Mus musculus [2]): 6.49 µg·h/mL | Serum concentration (Mus musculus [3]): 2.02 µg/mL | Serum concentration (Mus musculus [4]): 1.12 µg/mL | Serum concentration (Mus musculus [5]): 0.56 µg/mL | Serum concentration (Mus musculus [6]): 3.47 µg/mL | Serum concentration (Mus musculus [7]): 2.02 µg/mL | Serum concentration (Mus musculus [8]): 1.12 µg/mL | Serum concentration (Mus musculus [9]): 0.56 µg/mL | Serum concentration (Mus musculus [10]): 3.47 µg/mL

CCOC(=O)CN1CCN(c2cc3c(cc2F)c(=O)c(C(=O)O)cn3CC)CC1
AUC [1]: 3900 ng·h/mL | AUC (Mus musculus [2]): 3.9 µg·h/mL | Serum concentration (Mus musculus [3]): 1.37 µg/mL | Serum concentration (Mus musculus [4]): 0.38 µg/mL | Serum concentration (Mus musculus [5]): 0.42 µg/mL | Serum concentration (Mus musculus [6]): 3.77 µg/mL | Serum concentration (Mus musculus [7]): 1.37 µg/mL | Serum concentration (Mus musculus [8]): 0.38 µg/mL | Serum concentration (Mus musculus [9]): 0.42 µg/mL | Serum concentration (Mus musculus [10]): 3.77 µg/mL

CCn1cc(C(=O)O)c(=O)c2cc(F)c(N3CCN(C(C)(C)C(C)=O)CC3)cc21
Serum concentration (Mus musculus [11]): Not detected | Serum concentration (Mus musculus [12]): Not detected | Serum concentration (Mus musculus [13]): Not detected | Serum concentration (Mus musculus [14]): Not detected
